Source: PubChem BioAssay (several laboratories)
aSyn 5UTR inh: MLPCN primary screen, SNCA 5' untranslated region; AID 1813; 0.82% of 300,000 active; alpha-synuclein 5'UTR reporter, inhibitor activity; inhibition, % (tested at 7.5 µM); in the data active = inhibition above about 60%;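 also: H4 neuroglioblastoma cells stably carrying SNCA 5'UTR luciferase fusion; 0% = DMSO wells and 100% = positive control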
Mdm2 MdmX PPI: human Mdm2/MdmX binding inhibition; O15151+Q00987; SaOS-2 split-luciferase Mdm2/MdmX complementation, luminescence; inhibition, % at 8 µM; 3% of 330,000 active; AID 485346;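 active = inhibition of at least 50% at 8 µM in the primary screen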
VIM-2 inh: inhibitors of Pseudomonas aeruginosa VIM-2 metallo-beta-lactamase; AID 1527; inhibition, % at 5.6 µM; 0.89% of 290,000 active; purified VIM-2, nitrocefin hydrolysis, epi-absorbance fluorescence;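 active = inhibition above the mean of all tested compounds plus 3 SD, cutoff set per screening run, cut at about 7.5% in these data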;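 also: red hydrolysis product quenches plate fluorescence so inhibitors raise well fluorescence; 0% = enzyme with DMSO and 100% = DMSO without enzyme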
IMP-1 inh: blocks Pseudomonas aeruginosa IMP-1 metallo-beta-lactamase; 0.45% of 290,000 active; purified IMP-1, nitrocefin hydrolysis, epi-absorbance fluorescence; AID 1556; inhibition, % at 5.6 µM;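 active = inhibition above the mean plus 3 SD of all compounds in the same screening run, cut at about 4.5% in these data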;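 also: 0% = IMP-1 with DMSO and 100% = DMSO wells lacking enzyme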
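Assay system: purified recombinant IMP-1 beta-lactamase. Input: IMP-1 0.2 nM before substrate addition. Buffer or medium: Zinc- and detergent-supplemented HEPES buffer, pH 7.1. Schedule: 25 °C, 15 min preincubation, 25 min reaction. Signal: Epi-absorbance fluorescence, 480 nm excitation, 530 nm emission. Evaluation: percent inhibition from optical density relative to buffer-blank wells.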
697 NFkB inh: lowers PMA/ionomycin-induced NF-kB signal in 697 B cells; 697 B-cell NF-kB luciferase reporter, 16 h; inhibition, % at 4 µM; 0.33% of 330,000 active; AID 435022; in the data active = inhibition above about 35%
Jurkat NFkB inh: lowers PMA/ionomycin-induced NF-kB signal in Jurkat cells. PMA/ionomycin-induced NF-kB luciferase reporter, luminescence. inhibition, % at 4 µM. 0.53% of 330,000 active; in the data active = inhibition above about 50%
Jurkat NFkB conf: inhibitors of the PMA/ionomycin-induced NF-kB reporter in Jurkat cells, retest. shares compounds with Jurkat NFkB inh. inhibition, % at 4 µM. 27% of 2,700 active. Jurkat NF-kB luciferase, 16 h;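 active = inhibition reaching about 45% at 4 µM in either replicate, limit read from the data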;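 also: plate controls were PMA/ionomycin stimulated DMSO wells for no effect and unstimulated DMSO wells for full effect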
Numbers without * were called inactive; ? = inconclusive; / = no result shown. An excerpt weighted towards active compounds, which were near 4.7% of everything screened.

SMILES	aSyn 5UTR inh	Mdm2 MdmX PPI	VIM-2 inh	IMP-1 inh	697 NFkB inh	Jurkat NFkB inh	Jurkat NFkB conf
Cc1[nH]oc(=O)c1N=Nc1ccc2[nH]c(=O)[nH]c2c1	-7.0	8.3	/	/	2.3	8.8	/
CSCCOC(=O)c1[nH]c2c(c1C)C(=O)CC(c1ccco1)C2 (stereo unspecified)	33.3	33.9	-1.3	-0.8	-3.4	58.5*	2.0
CN(C(=O)COC(=O)/C=C/c1ccc(C(F)(F)F)cc1)c1c(N)n(Cc2ccccc2)c(=O)[nH]c1=O	1.0	-13.5	/	/	9.2	16.3	/
O=C(Nc1ccc(S(=O)(=O)N2CCCC2)cc1)c1ccc(CN2CCc3ccccc3C2)cc1	-24.1	20.8	-3.1	-2.9	-15.2	74.5*	75.1*
CCOc1cc(-c2cc(-c3ccc(C)cc3)nc(N)c2C#N)ccc1O	41.8	35.8	-0.4	-2.6	-38.6	51.1*	14.2
COc1cccc(NC(=O)CCCOc2cc(=O)n(C)c3ccccc23)c1	-7.6	28.8	-2.9	-1.3	4.3	-12.1	/
Brc1ccc2c(c1)CN1CCCC1=N2	23.1	21.5	2.5	1.7	26.3	73.5*	24.2
Cc1c(NS(=O)(=O)c2cccc(C(=O)N3CCC(C)CC3)c2)c(=O)n(-c2ccccc2)n1C	/	6.6	/	/	-13.9	-10.9	/
CN(CC(=O)Nc1ccc(F)cc1)C(=O)C1CC(=O)N(Cc2ccccc2)C1 (stereo unspecified)	-6.6	7.2	0.6	-2.5	-20.4	-4.3	/
COc1ccc(NC(=O)C2=C(C)Nc3ncnn3C2c2ccccc2C(F)(F)F)c(OC)c1 (stereo unspecified)	/	25.3	-2.8	-3.4	14.2	11.1	/
CCOC(=O)c1c(N)sc(C(=O)Nc2ccccc2F)c1C	-36.0	-170.1	-0.6	-4.4	-175.4	-185.9	-146.4
CC(=O)OC1CC(C)N(C(=O)c2ccccc2)c2ccc(C)cc21 (stereo unspecified)	19.2	-35.6	-2.4	-2.6	3.4	-4.3	/
O=C(CCN1CCN(C(=O)c2ccccc2)CC1)c1ccc(Br)cc1	-0.4	3.9	-2.8	-7.3	4.1	-3.6	/
Cc1cccc(/C=C2\Sc3ccc(C(=O)N4CCCCC4)cc3N(C)C2=O)c1	-40.0	45.3	-2.8	-5.3	-22.8	12.6	/
Cc1ccccc1NC(=O)CC1SC(=O)N(c2ccccc2)C1=O (stereo unspecified)	-1.9	-12.2	-2.1	-1.4	-17.6	-6.1	/
CCn1c2ccccc2c2cc(CN3CCN(C(=O)c4ccco4)CC3)ccc21	-9.7	23.2	-2.8	-2.9	-2.4	14.5	/
COc1ccc(-c2nc3ccccc3s2)cc1NC(C)=O	-126.5	-97.7	-1.1	-2.5	-117.1	-183.0	-73.0
Cc1cc(C(=O)c2ccccc2)c(NC(=O)CN2CCOCC2)s1	8.4	3.3	-4.3	-3.7	-12.3	-9.4	/
Nc1nnnn1/N=C/C=C/c1ccccc1	-115.3	1.4	-2.1	-2.8	-2.3	-6.1	/
CCOC(=O)COc1cccc2c(=O)n(CC(=O)NCc3ccccc3)ccc12	?	46.6	-3.1	-2.6	-6.2	63.2*	49.5
Cc1ccc(O)c(NC(=O)c2cc(-c3ccc(F)cc3)on2)c1	-146.7	17.1	-6.0	-4.0	-66.0	70.7*	-11.3
CCCc1cc(C(=O)N/N=C/c2ccc(C)o2)c2ccccc2n1	-42.2	38.8	-1.8	-2.6	-9.2	19.1	/
CC(=O)c1ccc(S(=O)(=O)N2CCCCC2C(=O)O)cc1 (stereo unspecified)	12.5	28.8	1.7	-2.0	15.8	11.9	/
CCc1ccccc1N(CC(=O)NC(C)(C)C)C(=O)CCC(=O)Nc1ccccn1	8.2	11.2	-0.5	-1.3	-2.1	-6.7	/
O=C(CNc1ccccc1)NN=C1CCCC1	7.3	-5.5	-7.2	-4.5	5.6	-8.7	/
SMILES	aSyn 5UTR inh	Mdm2 MdmX PPI	VIM-2 inh	IMP-1 inh	697 NFkB inh	Jurkat NFkB inh	Jurkat NFkB conf
COc1ccc(/C=C2\SC(=O)N(CC(=O)NC3CCS(=O)(=O)C3)C2=O)cc1 (stereo unspecified)	-2.9	15.0	1.7	0.3	-17.4	2.3	/
O=C(NC(=O)c1ccc(F)cc1F)Nc1ccc(Cl)cc1	-158.7	-23.9	-2.7	-3.6	-101.9	-59.4	/
O=C(Nc1ccc(Cl)cc1C(=O)NCc1cccnc1)c1ccc(Cl)cc1Cl	24.0	19.7	-1.9	-0.1	-23.5	50.8*	11.2
CCN(Cc1ccccc1)S(=O)(=O)c1c(C)[nH]c(C)c1C(=O)N1CCCC1	8.3	12.1	2.0	0.2	-7.9	-6.7	/
CCN1C(=O)c2cccc3c(NC(=O)c4ccccc4)ccc1c23	-24.9	36.0	-3.9	-2.7	26.4	-9.3	/
COc1cccc(NC(=O)c2ccc3c(c2)CCCC3)c1	-31.4	-237.2	-3.0	-7.3	-20.9	-153.5	-118.3
O=C1CCC(C(=O)Nc2ccc([N+](=O)[O-])cc2)N1 (stereo unspecified)	/	1.4	/	/	-9.0	0.7	/
O=C(c1cc(-c2ccncc2)nc2c(Cl)cccc12)N1CCN(c2ccccc2F)CC1	99.1*	43.0	1.1	-0.4	1.0	59.9*	36.4
COc1ccc(-c2nn(C)c(=O)c3ccccc23)cc1NC(=O)Cn1nc(-c2ccccc2)c2ccccc2c1=O	18.7	43.4	-1.3	-2.9	28.2	13.0	/
COC(=O)c1c(C)[nH]c(C(=O)C(C)OC(=O)c2cnc(C)cn2)c1C (stereo unspecified)	/	13.2	/	/	2.2	-4.4	/
Cc1cc(C(=O)COc2cccnc2[N+](=O)[O-])c(C)n1-c1ccccc1	99.8*	49.3	-1.8	-1.3	-6.6	64.7*	18.4
Cc1ccc2oc(-c3ccc(C)c(NC(=S)NC(=O)c4cccs4)c3)nc2c1	-193.3	28.7	-2.3	-3.0	-225.7	-169.7	-86.5
O=C(c1ccco1)N1CCN(Cc2cc(=O)c(OCc3ccc(F)cc3)co2)CC1	-5.2	-4.8	/	/	-3.4	-13.8	/
O=[N+]([O-])c1ccc(NC(=S)NCc2ccncc2)cc1	8.0	4.6	-1.6	-0.5	7.9	7.1	/
CC(=O)c1ccc(N2CCN(S(=O)(=O)c3ccc4c(c3)CC(C)N4C(=O)C3CC3)CC2)cc1 (stereo unspecified)	14.6	14.5	0.8	1.2	-10.0	57.7*	40.5
CCOC(=O)N1CCC(NC(=O)c2ccc3c(c2)N(C)C(=O)/C(=C/c2cccc(OC)c2)S3)CC1	-7.9	41.3	0.5	-1.0	-11.4	53.1*	7.3
CN(CC(=O)Nc1cccc(F)c1)C(=O)C1CC(=O)N(Cc2ccccc2)C1 (stereo unspecified)	11.5	12.5	-1.9	-2.9	5.0	-6.9	/
Clc1ccc(Cn2ncc3c(NCc4ccccc4)ncnc32)cc1	-25.6	44.0	-2.7	0.7	-27.7	56.4*	33.7
COCCn1c(SCC(=O)Nc2cccc(C)n2)nnc1-c1ccco1	14.1	11.8	1.2	-2.7	21.6	7.5	/
CC(OC(=O)CNC(=O)c1ccc2ccccc2c1)C(=O)NC1CCCCC1C (stereo unspecified)	-4.0	11.3	0.5	-4.3	14.5	-0.2	/
COc1ccc(-c2nc(-c3ccc(Br)o3)no2)cc1	-35.8	-55.4	-0.6	-2.6	-242.5	-203.1	-148.0
O=C(COc1ncnc2sccc12)Nc1cccc(S(=O)(=O)N2CCCC2)c1	-3.4	3.4	-1.7	-2.1	-10.9	-7.7	/
COc1ccc(/C=N/NC(=O)c2cccc([N+](=O)[O-])c2)cc1OC	-29.4	15.8	-1.6	-2.6	14.5	-5.6	/
